Data taken from ChEMBL document CHEMBL4513216, “Probing the Open Global Health Chemical Diversity Library for Multistage-Active Starting Points for Next-Generation Antimalarials” (ACS Infect Dis, 2020).

Assay: Toxicity liver stage against HepG2, at 10uM
Assay type: cell-based
Design: test concentration 10 uM, cell line HepG2-A16-CD81EGFP
Conditions: human, HepG2-A16-CD81EGFP cells; read-out: INHIBITION
In short: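 Uninfected HepG2-A16-CD81EGFP cells, 3 × 10^3 per well, 1536-well, plated on prespotted compound at 10 μM final, parasite-free screening media added to match infected plates; puromycin 10 μM positive, DMSO 0.5% negative; run in parallel with 48 h PbLuc assay at 37 °C, 5% CO2; viability by CellTiter-Glo luminescence, normalized to controls.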

Compound | cytotoxicity at 10 µM [%]
Cc1ccc2[nH]c([C@H]3CCN(CC4CCCCC4)C3)nc2c1 | -3.45
CO[C@@H]1CN(c2ccccc2)S(=O)(=O)[C@@]12CCN(C(=O)N(C)C)C2 | 10.1
COc1ccc2nnc(CCCC(=O)NCCc3ccccn3)n2n1 | -9.49
O=C(CCc1ccccc1)NCC1CCN(Cc2cccs2)CC1 | -2.68
COc1ccc(S(=O)(=O)NCC(O)c2sccc2C)cc1Cl (stereo not given) | 1.17
CCc1ccc(S(=O)(=O)N2CCN(CCn3ccnc3)CC2)cc1 | -8.81
c1ccc(-c2nnn3c2COC(CNCc2ccccn2)C3)cc1 (stereo not given) | 0.595
O=C(c1cnc(C2CC2)nc1)N1CCCC(c2nccs2)C1 (stereo not given) | 4.53
Cc1nc(C)c(C(=O)N2Cc3ccccc3OCC2Cn2ccnc2)s1 (stereo not given) | 9.21
CC(C)(C)CN1CCCC(c2nccnc2Nc2cnccn2)C1 (stereo not given) | 5.37
CCN(CC)S(=O)(=O)N1C[C@@H](c2ccccc2)[C@H]2[C@H]1CCCCCN2C | -10.4
CNc1cncc(C2CCCN2c2cc(C)ncn2)n1 (stereo not given) | -23.3
Cc1nnsc1C(=O)N1CCCC(n2nnc3cc(F)ccc32)C1 (stereo not given) | 3.49
O=C(Cc1ccccc1F)N1CCCCC1c1ccn2ccnc2n1 (stereo not given) | -3.83
CNc1cccc(C2CCCN(C(=O)c3cscn3)C2)n1 (stereo not given) | -11.3
CCN(CC)C(=O)Cn1c(=O)n(Cc2ccco2)c2ncccc21 | -6.77
CN1CCCCC1c1ncc2c(n1)CCN(Cc1ccccc1Cl)C2 (stereo not given) | -1.67
C[C@H](C(=O)N1Cc2ccccc2CC2(CCCN2C)C1)c1ccccc1 (stereo not given in full) | 6.42
COC(=O)CNC(=O)c1ccn(-c2ccc(Cl)c(Cl)c2)n1 | -8.77
CN1CCN(c2ccc(F)cc2NC(=O)NCc2ccon2)CC1 | -6.84
COCCOCC(=O)NC1CCN(c2ccccn2)CC1 | -0.555
CC(C)c1noc(C[S+]([O-])CC(=O)Nc2ccc(F)c(F)c2)n1 (stereo not given) | -8.82

Compound | cytotoxicity at 10 µM [%]
CC(Cc1c(F)cccc1F)NC(=O)NCc1ncnn1C (stereo not given) | 12.9
O=C(Nc1cccc(N2CCOCC2)c1)N[C@H](CO)c1ccccc1 | -8.1
CCCN(CCC)C(=O)c1cnn(C)c1C | -128
COC(=O)c1cccc(CNC(=O)CC(F)(F)F)c1 | 17.4
O=C(Cn1nnn(-c2cccs2)c1=O)N(CC1CCOC1)C1CC1 (stereo not given) | -39.9
COc1ccccc1C(=O)NCCC(=O)Nc1c(C)nn(C)c1C | -9.49
O=C(OCC1CCN(c2ccccc2)C1)c1cscn1 (stereo not given) | 1.27
CN(C)c1ccccc1CN1CCCC(N2CCCC2=O)C1 (stereo not given) | -9.13
Cc1cnc(CN(Cc2ccc(Cl)s2)C2CCN(C)C2)o1 (stereo not given) | 14.5
CCS(=O)(=O)NCc1cc(Br)c(OC)c(OC)c1 | -6.83
COC(=O)[C@H](C)NC(=O)c1cnc(Cc2ccc(F)cc2)s1 | -10.9
N#Cc1ccc(CNC(=O)NC2CCN(CC(F)(F)F)C2)cc1 (stereo not given) | 7.06
COc1ccc(-c2nnc(SC(C)C(=O)NC3CCCC3)[nH]2)c(OC)c1 (stereo not given) | 36.4
O=C(N1CCC(Oc2ccncc2)C1)C1(c2ccc(F)cc2)CC1 (stereo not given) | -8.55
Cn1cc(C(=O)Nc2cccc(Oc3ccncc3)c2)ccc1=O | -1.21
CS(=O)(=O)c1ccccc1NCc1ccc(Cn2ccnc2)cc1 | 1.67
CN(c1ncnc2ccccc12)C1CCCN(c2cccnn2)C1 (stereo not given) | 19.5
Cc1c(I)cccc1C(=O)NCc1nnc[nH]1 | -2.86
CNC(=O)c1cccc(CNC(C)c2cc(C)ccc2OC(F)F)c1 (stereo not given) | 20.2
COCC(NC(=O)c1cn(-c2cccc(Cl)c2F)nn1)C1CC1 (stereo not given) | 11.1
CCCc1ccc(S(=O)(=O)NC2(CC(N)=O)CCC2)cc1 | 17.9
CC(c1nnc(-c2cccs2)o1)N1CCn2c(nnc2C2CC2)C1 (stereo not given) | 17.7

Compound | cytotoxicity at 10 µM [%]
COCC(O)CN(C)C(=O)NCc1ccc(-c2ccn[nH]2)cc1 (stereo not given) | 1.81
CC1(c2ccc(Br)cc2)CC(=O)N(CC(N)=O)C1=O (stereo not given) | 2.05
CCSc1ccc(C(C)NC(=O)CNS(C)(=O)=O)cc1 (stereo not given) | 10.4
COc1cccc(C2=CCN(CCN3CCCC3=O)CC2)c1 | -10.6
CC(=O)NC1CCCN(C(=O)Nc2nnc(C(C)C)s2)C1 (stereo not given) | 12.6
Cc1cc(C(=O)NS(C)(=O)=O)ccc1I | 6.85
N#Cc1cc(F)c(NCc2ccc(F)cc2)c(F)c1 | -57
COCc1ccc(CNC(=O)C2=NN(c3ccccc3)C(=O)CN2)cc1 | 26.7
Cc1ccc(C(=O)NCCCNS(C)(=O)=O)cc1-n1cccc1 | -10
Cn1cccc1C(=O)N1CCn2cc(CN3CCCC3)nc2C1 | -72.3
N#Cc1ccc(C(=O)N2CCn3cc(CN4CCCCC4)nc3C2)cc1 | -84.7
CCN(C)c1ncnc2c1CCN(C(=O)c1cccn1C)CC2 | -67.8
O=C(O)CNc1cc(-c2nccnc2N2CCCC2)c2cc[nH]c2n1 | 4.9
Cc1nccn1CCC(=O)N1CCCN(CCCc2ccccc2)CC1 | -13.6
Cc1c[nH]c(CN2CCCCC2CCn2cccn2)c(C)c1=O (stereo not given) | 3.69
Cc1sc2nc(CCN)nc(N(CCN(C)C)CC3CCCO3)c2c1C (stereo not given) | -9.54
CC(C)c1nccc(CN(C)Cc2cnn(-c3ccccc3)c2)n1 | 6.66
CC(=O)c1cccc(CN2CC(Oc3ccccc3C)C2)c1 | -4.16
CCOc1ccc2nc(CN3CCC(CNC(C)=O)C3)ccc2c1 (stereo not given) | -7.23
CCN1CC(C(=O)N2CCc3cc(C(=O)N(C)C)n(C)c3C2)CCC1=O (stereo not given) | -48.1
CCn1c(CC2CCN(C(=O)c3cc(CC(C)C)on3)CC2)n[nH]c1=O | -2.7
CCOC(=O)CNc1nc(C(C)(C)C)nc2c1cnn2C | -12.8

Compound | cytotoxicity at 10 µM [%]
COCCN(C)Cc1nc(-c2cccc(F)c2F)oc1C | 2.56
COc1ccccc1N1CCN(C(=O)CCn2nnnc2C)CC1(C)C | 6.48
CN(Cc1ccncc1)Cc1cnn(-c2ccc(F)cc2)c1 | 10
Cc1nccn1CCN(C)c1cc(C(C)C)nc2ccnn12 | -3.88
COc1cc(CN2CCC(O)(c3ccc(C)cn3)CC2)cc(Cl)c1OC | -132
Cc1cc(N2CCN(C3CCSCC3)CC2)n2nc(C)c(C)c2n1 | 0.0879
Nc1nc(CNc2ncnc3c2CCN(Cc2ccoc2)CC3)cs1 | 1.63
O=C(CCCn1nnc(-c2ccc(F)cc2)n1)N1CCOCC(CO)C1 (stereo not given) | 16.2
Fc1ccc(C2CCCCN2Cc2cc(-c3ccccn3)no2)cc1 (stereo not given) | -3.88
CC(C1CCN(Cc2c(Cl)cncc2Cl)CC1)N1CCN(C)CC1 (stereo not given) | -12.2
O=C(c1cc(-c2cn[nH]c2)nc2ccc(F)cc12)N1CCSCC1 | -0.0178
NC1CCN(C(=O)c2cnc(Cc3c(Cl)cccc3Cl)nc2O)C1 (stereo not given) | -0.803
Cc1ncn(-c2cc(N3CCN(S(C)(=O)=O)CC3)ncn2)c1C | 6.23
Cc1cc(C(=O)N(C)Cc2ccn[nH]2)c(NC(=O)C(C)(C)C)s1 | 2.72
Cc1nnsc1CN(C)C(=O)CN1CC2(CCNCC2)OC1=O | 11.4
CN(Cc1ccccc1)CC1(O)CCCN(CC(C)(C)C)C1=O (stereo not given) | -12.4
CC(OCC1CC1)C(=O)Nc1ncn(CC(=O)N2CCCCCC2)n1 (stereo not given) | -15.2
CCn1ccnc1CN1CCN(CC(=O)NC(C2CC2)C2CC2)CC1 | -19.4
CCOCC(O)CN1CCN(C(=O)Cc2ccc3c(c2)CCC3)CC1 (stereo not given) | -15.5
Cn1ccnc1C(NCc1csc(Br)c1)c1ccccc1 (stereo not given) | -0.12
CC(NCc1ccccc1Br)c1ccc2[nH]c(=O)[nH]c2c1 (stereo not given) | -6.12
CN(Cc1ccccc1)C(=O)c1nc(S(C)(=O)=O)n2ccccc12 | -7.36

Compound | cytotoxicity at 10 µM [%]
CC(C)CC(CNC(=O)NCc1cc[nH]n1)N1CCOCC1 (stereo not given) | -12.6
Cc1nn(-c2ccccc2)cc1C(=O)N1CCCN2CCCC2C1 (stereo not given) | -2.21
CCc1n[nH]c(C2CN(C(=O)CCc3cccs3)CCO2)n1 (stereo not given) | 5.73
CCc1nc(C2CCCN(C(=O)CN(C)S(C)(=O)=O)C2)no1 (stereo not given) | -3.22
Cc1nc(CN2CCCCC2Cn2cncn2)nc2ccccc12 (stereo not given) | -3.46
CCc1nccn1-c1cncc(C2CCCN2)n1 (stereo not given) | -6.17
CC(NCc1cnc(N2CCOCC2)nc1)c1ccc(Cl)s1 (stereo not given) | -4.9
Cc1cccc(N(CC(=O)c2ccccc2)C2=NCCCCC2)c1 | 14.5
c1cncc(-c2nccc(CN3CCCC3)n2)c1 | 2.34
CCOC(=O)[C@]12CCCN(Cc3cccs3)C[C@H]1CN(C(C)=O)C2 | 4.13
Cc1cc(CN2C[C@@H](C)[C@@]3(CCN(CC(=O)N(C)C)C3=O)C2)oc1C | 9.94
CN1CC(=O)N(c2cnn(C)c2)CC12CCN(C(=O)c1ccsc1)C2 (stereo not given) | -1.37
Cc1ccc(N2C[C@@H]3CN(C(=O)c4ccccc4)CCO[C@@H]3C2)nn1 | -5.52
Cn1cc(CN2C[C@@H]3COC[C@]3(CNC(=O)c3ccco3)C2)cn1 | -73.1
Fc1cnc(N2CC3(CCN(Cc4ccsc4)C3)C2)nc1 | -84.4
CN(Cc1ccncc1)C1COC2(CCN(Cc3ccccn3)CC2)C1 (stereo not given) | -103
NCC(=O)N1CCCC(c2cncc(Nc3ncccn3)n2)C1 (stereo not given) | 0.848
O=S(=O)(N1CCCC1)N1CC[C@H](c2ccccc2)[C@H]2NCCCC[C@H]21 | -25.1
Cn1cc(CN2CC[C@]3(C[C@H](Oc4ccccn4)CO3)C2)cn1 | 10.8
c1cc(C2CC2)n2cnc(C3CN(Cc4ccncc4)CCO3)c2c1 (stereo not given) | 6.59
Cc1cccc(N2CC3(CCN(Cc4nccn4C)C3)CC2=O)c1 (stereo not given) | -78.6
Cc1nc(COC[C@H]2CC[C@H]3NCC[C@H]3O2)cs1 | -5.64
